Source: ChEMBL document CHEMBL1155016, “Locking the two ends of tetrapeptidic HTLV-I protease inhibitors inside the enzyme” (Bioorg Med Chem, 2008)

How the values were obtained:
[1] = target: Protease (Human T-cell leukemia virus type I, UniProt Q82134, L40I); experiment: Inhibition of HTLV1 protease L40I mutant
How it was run: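 HTLV-I protease carrying the L40I substitution, which blocks autolysis and stabilises the enzyme; run by the group's earlier reported protocol; potency given as IC50 in nM.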

[2] = target: Protease (Human immunodeficiency virus 1) (UniProt Q9YQ12); experiment: Inhibition of HIV1 protease at 50 nM
Chain of Protease (Human immunodeficiency virus 1) (Q9YQ12 as listed by the source): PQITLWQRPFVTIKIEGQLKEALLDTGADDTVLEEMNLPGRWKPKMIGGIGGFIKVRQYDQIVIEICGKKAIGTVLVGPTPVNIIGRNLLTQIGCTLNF

Chain of Protease (Q82134 entry or part of it L40I): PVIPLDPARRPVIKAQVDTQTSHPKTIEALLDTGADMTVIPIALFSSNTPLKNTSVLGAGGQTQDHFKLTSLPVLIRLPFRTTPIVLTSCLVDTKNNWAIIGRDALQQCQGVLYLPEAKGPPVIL

Row | Compound | IC50 [1] [µM] | inhibition [2] [%]
1 | CC(C)CC(=O)N[C@H](C(=O)N[C@H](C(=O)N[C@@H](Cc1ccccc1)[C@H](O)C(=O)N1CSC(C)(C)[C@H]1C(=O)NCC(C)(C)C)C(C)(C)C)c1ccccc1 | 0.082 | > 98
2 | CCCC(=O)N[C@H](C(=O)N[C@H](C(=O)N[C@@H](Cc1ccccc1)[C@H](O)C(=O)N1CSC(C)(C)[C@H]1C(=O)NC(C)C(C)C)C(C)(C)C)c1ccccc1 (stereo partly specified) | 0.659 | > 98
3 | CC(C)CC(=O)N[C@H](C(=O)N[C@H](C(=O)N[C@@H](Cc1ccccc1)[C@H](O)C(=O)N1CSC(C)(C)[C@H]1C(=O)NC(C)C(C)C)C(C)(C)C)c1ccccc1 (stereo partly specified) | 0.107 | > 98
